Hits are enriched below; roughly 1.7% of the tested compounds scored in any of these assays.
HNF4A DNA FP = change in binding of human HNF4 alpha to DNA; P41235; HNF4a-FITC DNA binding, fluorescence polarization, 1 h; activity change, % at 10 µM; hit rate 0.3% among 360,000; AID 1224865; in the data active means activity change above about 30%, passing the limit was not always enough
CSN deneddyl inh = inhibitors of human CSN-mediated cullin deneddylation; Q92905; Purified CSN, SCF-Nedd8-OG deneddylation, fluorescence polarization; inhibition, % at 12.5 µM; hit rate 0.38% among 360,000; AID 651999;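 active means pattern-corrected inhibition above about 35%, with an unprinted fluorescence ratio check between 0.5 and 1.5, limit read from the data, passing the limit was not always enough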;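 further: 0% = enzyme with substrate and 100% = substrate without enzyme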
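Assay system: Purified human Csn5 enzyme expressed in HEK293T cells | Amount: Enzyme 0.24 nM | Measured by: Fluorescence polarization readout | Medium: Tris/NaCl/DTT buffer, pH 7.5 | Compound dosing: One concentration, 12.5 µM, 0.25% DMSO | Times: 90 min incubation of compound, enzyme and substrate at room temperature | Control set: no-enzyme wells high, enzyme-with-substrate wells low | Read-out: % inhibition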
Rpn11 block = blocks the human proteasome subunit Rpn11; human 26S proteasome, Ub4-pepOG fluorescence polarization; 20S core pre-blocked with epoxomicin; inhibition, % at 20 µM; hit rate 0.59% among 360,000;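 active means inhibition at 20 µM, scaled to each plate's controls, above about 33%, limit read from the data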
IDE act = IDE (human) activation, cell-based; hit rate 0.073% among 340,000; HEK cells, FAbeta-B cleavage, fluorescence polarization; 0% vehicle, 100% cell-free pure enzyme wells; activation, % at 5.96 µM;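 active means activation above the mean of all tested compounds plus 3 SD, set per screening campaign, cut at about 17% in these data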
IDE cell inh = inhibits human insulin-degrading enzyme in HEK cells; P14735; hit rate 0.41% among 320,000; inhibition, % at 5.59 µM; FAbetaB cleavage, fluorescence polarization; AID 434962;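 active means percent inhibition above the average of all tested compounds plus 3 SD, set per screening campaign, cut at about 16% in these data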;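 further: IDE supplied by intact live HEK cells; FP after avidin binding of uncleaved biotin substrate so inhibition keeps polarization high; 0% = DMSO wells and 100% = 60 µM reference IDE inhibitor Ii1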
TPT1 inhibitor = C. albicans TPT1 enzyme inhibition; recombinant caTPT1, FP RNA substrate dephosphorylation; inhibition, % at 5 µM; hit rate 0.81% among 300,000; AID 1962;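 active means inhibition above the mean of all tested compounds plus 3 SD, set per screening campaign, cut at about 24% in these data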;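 further: plate controls were DMSO alone for no effect and ferristatin control at 100 nM for full effect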
An asterisk follows results filed as active; / = not tested or not shown.

SMILES | HNF4A DNA FP | CSN deneddyl inh | Rpn11 block | IDE act | IDE cell inh | TPT1 inhibitor
O=C(Nc1cccc(S(=O)(=O)NC2=NCCCCC2)c1)c1cc(-c2ccco2)nc2ccccc12 | -33 | 51 | 41* | 1 | -2 | 2
O=C1NC[C@H](CC2CCCCC2)N(CCc2cc(C(F)(F)F)cc(C(F)(F)F)c2)C1=O | -2 | 48* | / | / | / | /
O=C1Cn2nnc(-c3ccccc3)c2C2c3ccccc3CCN12 (stereo not given) | -4 | 2 | -2 | / | / | /
CC(=O)c1c(C(C)=O)c(C)n(C2CCCCC2)c1C | 1 | 5 | -5 | 5 | 3 | 1
COC(=O)/C(=C\c1ccc([N+](=O)[O-])o1)NC(=O)c1ccccc1 | 1 | 3 | 9 | -2 | 0 | 4
CCC(/C=C1\Oc2ccc(OC)cc2N1C)=C\c1sc2ccccc2[n+]1CCCS(=O)(=O)[O-] | 170 | 73* | / | -10 | / | /
O=C(NCc1cc(C(F)(F)F)ccc1Cl)c1cccc2c1C(=O)c1ccc(N3CCCCC3)cc1S2(=O)=O | 73 | 55* | / | 3 | 7 | /
COc1ccccc1N1CCN(S(=O)(=O)c2ccc3nc(-c4ccccc4)[nH]c3c2)CC1 | 2 | -3 | 3 | -25 | 32* | -1
O=C(NCCN1C(=O)S/C(=C\c2ccc(Cl)c([N+](=O)[O-])c2)C1=O)C1=COCCO1 | -1 | 3 | -2 | 0 | -1 | 0
COC(=O)CCCn1cc(CN2CC(N3CCN(C4CCN(C)CC4)CC3)CS2(=O)=O)nn1 (stereo not given) | -3 | 2 | / | / | / | /
Cc1ccc(-c2csc(NC(=O)c3cccc(S(=O)(=O)N4CCN(C)CC4)c3)n2)cc1 | -1 | 1 | 1 | 9 | -2 | -1
O=C(NCc1ccc(F)cc1)C1CCCN(c2cnccn2)C1 (stereo not given) | 1 | -6 | -1 | -1 | 1 | -1
Cc1ccc(CN2C(=O)C(CC(C)C)Nc3ncnc(N4CCCCC4)c32)cc1 (stereo not given) | 8 | 78* | -1 | / | / | /
CCOc1ccc(NC(=O)Cn2ncc3ccccc32)cc1 | -3 | 3 | 2 | -2 | / | /
Cc1ccc(NC(=O)c2ccc(C)cc2)cc1 | 1 | -1 | -5 | 5 | -5 | 0
COCCCn1c(=O)/c(=C\c2ccc(OC(F)F)c(OC)c2)s/c1=C(/C#N)C(N)=O | 51* | 68 | / | 16 | -2 | 8
CC1=C(C(=O)OCc2ccccc2)C(c2ccc(Br)cc2)NC(=O)N1CCCCCC(=O)O (stereo not given) | -1 | 3 | -4 | 38* | -2 | 1
O=c1ccc2cc3c([nH]c4ccc(Br)cc43)oc-2c1O | 87 | 29 | 46* | -22 | 10 | 14
COc1cc(C(C)=O)ccc1OCC(=O)N1CCc2ccccc2C1 | 1 | 92* | -2 | 0 | -2 | 2
O=C(CN1C(=O)/C(=C\c2ccco2)SC1=S)Nc1ccc(O)cc1C(=O)O | -37 | 70* | / | -1 | 3 | 11
CC(=O)Nc1ccc(S(=O)(=O)N(Cc2ccco2)Cc2cc3ccccc3[nH]c2=O)cc1 | 2 | 0 | -10 | -2 | 10 | -3
CCOC(=O)Cn1c(-c2ccc(OC)cc2)c(-c2ccc(OC)cc2)nnc1=O | 33* | -5 | 3 | 6 | 0 | 2
O=C(NCc1ccc(OC(F)(F)F)cc1)c1cccc2c1C(=O)c1ccc(N3CCCC3)cc1S2(=O)=O | 99 | 85* | / | -1 | 9 | /
Cc1ccn2cc(-c3ccc4c(c3)NC(=O)CO4)nc2c1 | 8 | 54* | 5 | 3 | 1 | 2
COc1cc(/C=N/NC(=O)c2ccncc2)ccc1OCCN1CCCCC1 | 4 | -5 | -1 | -1 | 3 | 1
SMILES | HNF4A DNA FP | CSN deneddyl inh | Rpn11 block | IDE act | IDE cell inh | TPT1 inhibitor
CN1CCN(c2nc(-c3cccc([N+](=O)[O-])c3)nc3ccccc23)CC1 | -2 | 44* | 2 | 4 | 0 | -2
COc1ccc(C(=O)NCCS(=O)(=O)N(C)Cc2ccccc2)cc1 | 1 | 4 | -9 | -1 | -4 | 2
COc1cc(C2Nc3cccc4cccc(c34)N2)cc(OC)c1O | 0 | -2 | -9 | 28* | -6 | -1
Cc1nn(C2CCS(=O)(=O)C2)c(C)c1CN(C)C(=O)c1ccccc1 (stereo not given) | 6 | 0 | -3 | 0 | 0 | /
CC(=O)Nc1ccc(S(=O)(=O)N2CCN=C2SCc2ccccc2C)cc1 | 5 | -1 | -3 | 6 | 2 | 1
O=C(N/N=C/c1ccc2c(c1)OCO2)c1cc(-c2ccco2)nc2ccccc12 | -13 | 43* | -10 | 3 | / | /
O=C(O)COCC(=O)N1CCCN(c2ccc(C(F)(F)F)cn2)CC1 | 5 | -4 | 5 | 5 | / | /
Cc1cccn2cc(-c3ccc(NC(=O)Cc4ccccc4)cc3)nc12 | 40* | 13 | 27 | 3 | -2 | 4
CC(Nc1ccc(F)cc1F)C(=O)NC(=O)NC1CCCCC1 (stereo not given) | 144* | 0 | 0 | 3 | 6 | 0
O=C1NC[C@@H](Cc2ccc(O)cc2)N(CCc2cc(C(F)(F)F)cc(C(F)(F)F)c2)C1=O | -1 | 98* | / | / | / | /
CC(=O)Oc1ccc(S(=O)(=O)c2ccc(OC(C)=O)cc2)cc1 | -2 | -9 | -5 | -3 | -4 | -2
O=c1cc(/C=C/c2c(F)cccc2Cl)[nH]c2ccccc12 | -2 | -5 | 88* | -3 | 9 | -5
COc1ccc(S(=O)(=O)NCc2cccnc2)cc1Br | 129* | -2 | -2 | 3 | -4 | 0
Cc1noc(C)c1S(=O)(=O)N(C)C[C@H]1OCc2cnnn2CCCC(=O)N([C@H](C)CO)C[C@H]1C | -4 | 2 | -2 | / | / | /
O=C1c2cccc3c([N+](=O)[O-])ccc(c23)C(=O)N1c1nccs1 | -29 | -6 | -40 | -6 | 23* | 18
CN1CCC[C@@H]1CCNC(=O)c1cccc2c1C(=O)c1ccc(N3CCCC3)cc1S2(=O)=O | 63* | 27 | / | -7 | 2 | /

Bioassay records from PubChem BioAssay.
